Positions count from the first letter of the chain named. Where “and” joins values, the source holds several entries; their conditions need not be identical. Equal values may be shown once. Read-outs that look alike come from different tables or passages of the source.
Columns and labels:
C-HsCen2-T138D = assay: ITC, peptide binding to C-HsCen2 T138D; design: species or system human; conditions: presence of Ca2+; versus C-HsCen2 wild type
In short: (§1)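 Recombinant human centrin (full-length or C-terminal domain; Asp variants made by double-PCR mutagenesis) was expressed in E. coli BL21(DE3), heat-treated at 63 °C, then purified by ion-exchange, phenyl and gel-filtration chromatography. ITC at 30 °C: 10 μM centrin titrated with 100 μM N-acetylated, C-amidated peptide in 50 mM MOPS, 100 mM NaCl, pH 7.5, plus 1 mM CaCl₂ or 2 mM EDTA. Dilution heats subtracted; data fitted for n, Ka and ΔH.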

C-HsCen2-S158D = assay: ITC, peptide binding to C-HsCen2 S158D; design: species or system human; conditions: versus C-HsCen2 wild type
In short: as §1

[1] = tested on: HsCen1 (full-length human centrin 1); assay: ITC, peptide binding to full-length HsCen1
In short: as §1

C-HsCen2 T138D-S158D = assay: ITC, peptide binding to C-HsCen2 T138D-S158D; design: species or system human; conditions: presence of Ca2+; versus C-HsCen2 wild type
In short: as §1

[2] = tested on: HsC1P (human centrin 1 phosphorylated by CK2 at T138); assay: ITC, peptide binding to CK2-phosphorylated HsCen1; conditions: EDTA / absence of Ca2+; phosphorylated versus unphosphorylated centrin 1
[3] = biological target: human centrin 1, full-length (human) (UniProt Q12798); assay: ITC
[4] = biological target: transducin β (Trd) 325-340 (UniProt P62873); assay: ITC, peptide titrated into centrin; conditions: reference: wild type C-HsCen1; sites T138
[5] = biological target: CK2 (catalytic α and regulatory β subunits complex) (Homo sapiens, UniProt P67870+P68400); assay: In vitro phosphorylation by CK2, HPLC quantification; format: biochemical; conditions: for reduction of phosphorylation by addition of Ca2+: CK2, 37 °C
Sequence of CK2 (catalytic α and regulatory β subunits complex) (P68400 whole entry, the tested form may be a part): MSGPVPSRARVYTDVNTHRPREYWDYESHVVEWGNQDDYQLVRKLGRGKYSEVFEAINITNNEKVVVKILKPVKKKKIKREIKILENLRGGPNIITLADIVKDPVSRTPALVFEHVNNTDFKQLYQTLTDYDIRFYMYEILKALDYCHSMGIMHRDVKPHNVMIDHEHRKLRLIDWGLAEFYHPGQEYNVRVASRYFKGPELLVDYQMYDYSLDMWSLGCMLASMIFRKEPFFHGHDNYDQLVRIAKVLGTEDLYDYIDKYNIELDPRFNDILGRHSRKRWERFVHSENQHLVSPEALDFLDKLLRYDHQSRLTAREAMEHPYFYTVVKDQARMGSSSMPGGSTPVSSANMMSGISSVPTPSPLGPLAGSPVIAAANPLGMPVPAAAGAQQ
Sequence of CK2 (catalytic α and regulatory β subunits complex) (P67870 whole entry partner, the tested form may be a part): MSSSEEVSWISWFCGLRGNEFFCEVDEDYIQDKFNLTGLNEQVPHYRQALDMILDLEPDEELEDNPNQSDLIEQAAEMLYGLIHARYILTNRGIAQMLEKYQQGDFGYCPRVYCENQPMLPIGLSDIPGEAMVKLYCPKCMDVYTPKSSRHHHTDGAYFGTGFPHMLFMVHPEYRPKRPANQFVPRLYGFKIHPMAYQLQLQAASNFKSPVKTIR

[6] = biological target: C-terminal domain of human centrin 1 T138D (human); assay: ITC
[7] = biological target: T1, human centrin 1 T138D, full-length (human, UniProt Q12798 1-172, T138D); assay: ITC
T1 sequence: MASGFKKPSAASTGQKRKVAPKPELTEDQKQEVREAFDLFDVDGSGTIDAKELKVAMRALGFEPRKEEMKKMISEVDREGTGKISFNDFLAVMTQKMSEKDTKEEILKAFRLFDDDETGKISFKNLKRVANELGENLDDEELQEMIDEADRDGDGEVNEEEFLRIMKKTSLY

[8] = biological target: T2, C-terminal domain of human centrin 1 (M93-Y172) (human, UniProt Q12798 93-172); assay: ITC
Target sequence in this assay (Q12798 93-172): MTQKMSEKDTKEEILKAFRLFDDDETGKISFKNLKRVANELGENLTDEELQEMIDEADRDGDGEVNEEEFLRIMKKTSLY

[9] = biological target: T2, C-terminal domain of human centrin 1 …; assay: ITC; remark: listed apart in the source
[10] = biological target: T1, human centrin 1 T138D, full-length; assay: ITC; remark: listed apart in the source
[11] = biological target: T3, human centrin 1, full-length (human, UniProt Q12798 1-172); assay: ITC
T3 sequence: T1 sequence with D138T

[12] = biological target: T3, human centrin 1, full-length; assay: ITC; remark: listed apart in the source
[13] = biological target: T4, C-terminal domain of human centrin 2 S158D (human, UniProt P41208 93-172, S158D); assay: ITC
T4 sequence (P41208 93-172 S158D): as the sequence (Q12798 93-172) above, with R19K, N39K, N66D, E68Q counted along it

[14] = biological target: T5, C-terminal domain of human centrin 2 T138D (human, UniProt P41208 93-172, T138D); assay: ITC
T5 sequence (P41208 93-172 T138D): as the sequence (Q12798 93-172) above, with R19K, N39K, T46D, N66S, E68Q counted along it

[15] = biological target: T6, C-terminal domain of human centrin 2 (M93-Y172) (human, UniProt P41208 93-172); assay: ITC
T6 sequence (P41208 93-172): as the sequence (Q12798 93-172) above, with R19K, N39K, N66S, E68Q counted along it

[16] = biological target: T7, C-terminal domain of human centrin 2 T138D-S158D (human, UniProt P41208 93-172, T138D | S158D); assay: ITC
T7 sequence (P41208 93-172 T138D/S158D): as the sequence (Q12798 93-172) above, with R19K, N39K, T46D, N66D, E68Q counted along it

[17] = biological target: T4, C-terminal domain of human centrin 2 …; assay: ITC; remark: listed apart in the source
[18] = biological target: T5, C-terminal domain of human centrin 2 …; assay: ITC; remark: listed apart in the source
[19] = biological target: T6, C-terminal domain of human centrin 2 …; assay: ITC; remark: listed apart in the source
[20] = biological target: T7, C-terminal domain of human centrin 2 …; assay: ITC; remark: listed apart in the source
[21] = after 5 h, without Ca2+ (Fig. 1A, B)
[22] = after 3 h at 37 °C, EGTA, HPLC peak integration
[23] = after 3 h at 37 °C, presence of Ca2+

641-RADLHHQHSVLHRALQAWVT-660 [R17-Sfi1]
factor of increase of affinity by the T138D mutation (C-HsCen2-T138D): 3 | factor of reduction of affinity by the S158D mutation (C-HsCen2-S158D; absence of Ca2+): 4.7 | factor of increase of affinity by the S158D mutation (C-HsCen2-S158D; presence of Ca2+): 5 | factor of decrease of binding constant of HsCen1 compared with R18-Sfi1 ([1]; absence of Ca2+): 10 | factor of increase of affinity by the T138D-S158D double mutation (C-HsCen2 T138D-S158D): 2

677-SQHNRQLLRGALRRWK-692 [R18-Sfi1]
equilibrium association constant Ka ([1]; presence of Ca2+, centrin 1, ITC, one-site binding model): 2.5 10^8 M^−1 | factor of reduction of binding by phosphorylation at T138 [2]: 10

HsTrBW332L, transducin β peptide 325-340 W332L
Ka [3]: 130000 M⁻¹ | dH [3]: -10.6 kcal/mol

human centrin 1 (HsCen1) C-terminal domain, 93-172 (from UniProt Q12798) C-HsCen1 T138E
other: Ka [4]: weaker; reference 0.54 (0.3)

C-HsCen2-S158D: S158D phosphomimetic variant of the C-terminal domain of human centrin 2
factor of reduction of the phosphorylation rate at T138 ([5]; C-HsCen2-S158D versus S158A variant, without Ca2+): 1.36 | factor of reduction of the phosphorylation rate at T138 ([5]; C-HsCen2-S158D, presence of Ca2+): 2.1

C-HsCen2-K131N: K131N variant of the C-terminal domain of human centrin 2
increase in phosphorylation by the mutation versus wild type ([5]; after 5 h): 12% | protein phosphorylated by CK2 [5, 21]: 60%

human centrin 1 (HsCen1) C-terminal domain, 93-172 (from UniProt Q12798) C-HsCen1 T138D
other: Ka [4]: weaker; reference 0.54 (0.3)

HsTrB, transducin β-derived peptide 325-340 (last WD repeat)
Ka [3]: 170000 M⁻¹ | dH [3]: -12.2 kcal/mol

C-HsCen1N131K: N131K variant of the C-terminal domain of human centrin 1
reduction of phosphorylation by addition of Ca2+ [5]: 40% | reduction of phosphorylation by the mutation versus wild type ([5]; after 5 h): 30% | protein phosphorylated by CK2 [5, 21]: 50%

C-HsCen2: C-terminal domain (M93-Y172) of human centrin 2, recombinant; here as CK2 substrate
protein phosphorylated by CK2 [5, 22]: 45% | protein phosphorylated by CK2 [5, 23]: 15% | protein phosphorylated by CK2 [5, 21]: 48% | protein phosphorylated by CK2 ([5]; after 48 h, presence of Ca2+): 50%

C-HsCen1: C-terminal domain (M93-Y172) of human centrin 1, recombinant; here as CK2 substrate
reduction of phosphorylation by addition of Ca2+ [5]: 30% | protein phosphorylated by CK2 [5, 22]: 62% | protein phosphorylated by CK2 [5, 23]: 30% | protein phosphorylated by CK2 [5, 21]: 80% | protein phosphorylated by CK2 ([5]; after 10 h, presence of EGTA): 95% | protein phosphorylated by CK2 ([5]; after 48 h, presence of Ca2+): 80% | time after which 95% phosphorylation was achieved ([5]; presence of Ca2+): 48 h

Ac-MAVATGSWDSFLKIWN-NH2 [HsTrB, transducin β-derived peptide 325-340 (last WD repeat)]
dH [6]: -9.97 kcal/mol | Ka [7]: 180000 M⁻¹ | dH [7]: -8.14 kcal/mol | stoichiometry N [7]: 0.75

Ac-SQHNRQLLRGALRRWK-NH2 [HsSfiR18, repeat 18 peptide of human Sfi1 (677-692)]
Ka [8]: 8.15e+07 M⁻¹ | dH [8]: -22.5 kcal/mol | stoichiometry N [8]: 0.99 | Ka [9]: 3.56e+06 M⁻¹ | dH [9]: -29.8 kcal/mol | stoichiometry N [9]: 1.03 | Ka [10]: 875000 M⁻¹ | dH [10]: -36.4 kcal/mol | stoichiometry N [10]: 0.83 | Ka [11]: 3.47e+06 M⁻¹ | dH [11]: -34.7 kcal/mol | stoichiometry N [11]: 0.88 | Ka [7]: 2.39e+08 M⁻¹ | dH [7]: -36.7 kcal/mol | stoichiometry N [7]: 0.77 | Ka [12]: 2.49e+08 M⁻¹ | dH [12]: -35.5 kcal/mol | stoichiometry N [12]: 0.88

Ac-RADLHHQHSVLHRALQAWVT-NH2 [HsSfiR17, repeat 17 peptide of human Sfi1 (641-660)]
Ka [8]: 1.25e+08 M⁻¹ | dH [8]: -18 kcal/mol | stoichiometry N [8]: 1.21 | Ka [13]: 40000 M⁻¹ | dH [13]: -38.5 kcal/mol | stoichiometry N [13]: 0.77 | Ka [14]: 230000 M⁻¹ | dH [14]: -9.76 kcal/mol | stoichiometry N [14]: 0.75 | Ka [15]: 190000 M⁻¹ | dH [15]: -31.3 kcal/mol | stoichiometry N [15]: 0.72 | Ka [9]: 120000 M⁻¹ | dH [9]: -43.1 kcal/mol | stoichiometry N [9]: 0.88 | Ka [16]: 3.5e+07 M⁻¹ | dH [16]: -22.4 kcal/mol | stoichiometry N [16]: 0.91 | Ka [17]: 1.01e+08 M⁻¹ | dH [17]: -25.9 kcal/mol | stoichiometry N [17]: 0.7 | Ka [18]: 4.54e+07 M⁻¹ | dH [18]: -24.3 kcal/mol | stoichiometry N [18]: 0.86 | Ka [19]: 1.82e+07 M⁻¹ | dH [19]: -20.2 kcal/mol | stoichiometry N [19]: 0.95 | Ka [11]: 347000 M⁻¹ | dH [11]: -19.2 kcal/mol | stoichiometry N [11]: 1.12

Ac-NWKLLAKGLLIRERLKR-NH2 [P17-XPC, 17-residue peptide of human XPC]
Ka [8]: 3.96e+07 M⁻¹ | dH [8]: -23.3 kcal/mol | stoichiometry N [8]: 0.93 | Ka [20]: 800000 M⁻¹ | dH [20]: -26.8 kcal/mol | dH [13]: -23.8 kcal/mol | Ka [14]: 2.5e+06 M⁻¹ | dH [14]: -32.7 kcal/mol | stoichiometry N [14]: 0.94 | Ka [15]: 7.35e+06 M⁻¹ | dH [15]: -29.3 kcal/mol | stoichiometry N [15]: 0.95 | Ka [9]: 8.25e+06 M⁻¹ | dH [9]: -28.1 kcal/mol | dH [16]: -23.9 kcal/mol | stoichiometry N [16]: 1.18 | Ka [17]: 4.31e+07 M⁻¹ | dH [17]: -23 kcal/mol | stoichiometry N [17]: 0.89 | Ka [18]: 2.71e+07 M⁻¹ | dH [18]: -24 kcal/mol | stoichiometry N [18]: 0.82 | Ka [19]: 5.27e+07 M⁻¹ | dH [19]: -23.4 kcal/mol | stoichiometry N [19]: 0.81 | Ka [10]: 2.9e+06 M⁻¹ | dH [10]: -30.2 kcal/mol | stoichiometry N [10]: 0.92 | Ka [11]: 1.22e+07 M⁻¹ | dH [11]: -28.4 kcal/mol | stoichiometry N [11]: 0.98 | Ka [7]: 1.02e+08 M⁻¹ | dH [7]: -28.5 kcal/mol | stoichiometry N [7]: 0.95 | Ka [12]: 5.25e+07 M⁻¹ | dH [12]: -28.4 kcal/mol | stoichiometry N [12]: 1.04

Ac-TVWAQLARHLVSHQHHLDAR-NH2 [HsSfi1R17inv, repeat 17 peptide of human Sfi1 in reversed sequence orientation]
Ka [8]: 1.49e+08 M⁻¹ | dH [8]: -21.6 kcal/mol | stoichiometry N [8]: 0.8 | dH [15]: -20.1 kcal/mol and -22 kcal/mol | stoichiometry N [15]: 0.91 and 1.09 | Ka [9]: 690000 M⁻¹ | dH [9]: -26.6 kcal/mol | stoichiometry N [9]: 0.825

— publication PMC4050191 (FEBS Open Bio, 2014)
